Measured values taken from ChEMBL document CHEMBL2385032, “Dual-functional abeo-taxane derivatives destabilizing microtubule equilibrium and inhibiting NF-κB activation” (2013).
Calls of active or inactive are those of the source. The calls are words filed in the database; no cut-off is given here.

Key:
LOX IMVI = experiment: Cytotoxicity against human LOXIMVI cells; assay type: functional
MOLT-4 = experiment: Cytotoxicity against human MOLT4 cells; assay type: functional
Method in brief: (§1)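 NCI-60 human tumor cell line screen run by standard NCI protocol: single-dose prescreen at 10 μM, then multi-dose testing of compounds giving over 50% growth inhibition; GI50 = concentration for 50% growth inhibition.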

T47D = experiment: Cytotoxicity against human T47D cells; assay type: functional; method in brief: as §1
HCT-116 [1] = experiment: Cytotoxicity against human HCT116 cells; assay type: functional; method in brief: as §1
DU-145 = experiment: Cytotoxicity against human DU145 cells; assay type: functional; method in brief: as §1
SNB-19 = experiment: Cytotoxicity against human SNB19 cells; assay type: functional; method in brief: as §1
NCI-H322M = experiment: Cytotoxicity against human NCI-H322M cells; assay type: functional; method in brief: as §1
RXF 393 = experiment: Cytotoxicity against human RXF393 cells; assay type: functional; method in brief: as §1
OVCAR-3 = experiment: Cytotoxicity against human OVCAR3 cells; assay type: functional; method in brief: as §1
Tubulin (Homo sapiens) [2] = target: T1, Tubulin (Homo sapiens) (UniProt P68371+Q9H4B7+P0DPH7+P68366+Q13509+Q71U36+P04350+Q3ZCM7+P07437+P68363+Q9BQE3+Q6PEY2+Q13885+Q9BVA1+Q9BUF5); experiment: Induction of tubulin (unknown origin) polymerization at 3 uM by fluorescence assay; assay type: protein-complex assay
Method in brief: (§2)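 Cell-free tubulin polymerization kit; tubulin mixed with DMSO control, 500 μM CaCl2, 3 μM paclitaxel or test compounds at 15 or 30 μM; polymerization followed kinetically by fluorescence, excitation 340 nm, emission 420 nm, in a temperature-regulated fluorimeter. Three independent experiments in triplicate.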

PC-3 [3] = experiment: Induction of microtubule polymerization in human PC3 cells assessed as bundled sheet like pattern at 200 nM after 24 hrs by DAPI staining-based immunofluorescence microscopic analysis; assay type: cell-based
Method in brief: (§3)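 PC-3 cells grown on chamber slides 36 h, then treated 24 h (test agents 2, 5 or 10 μM; reference agents 200 nM); fixed in 4% paraformaldehyde, permeabilized with 0.5% Triton X-100, stained with anti-α-tubulin monoclonal plus FITC secondary and DAPI for nuclei; spindle and microtubule morphology by fluorescence microscopy.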

HEK-293T [4] = experiment: Inhibition of TNF-alpha induced NF-kapppaB activation in HEK293T cells at 0.62 uM incubated 1 hr prior to TNF-alpha addition measured after 18 hrs by luciferase reporter gene assay; assay type: cell-based; conditions: Homo sapiens
Method in brief: (§4)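 HEK 293T cells transiently transfected 12 h with pNFκB-luc and pRL-TK, pretreated 1 h with compound (0.31–2.50 μM) or DMSO, then stimulated with TNF-α 25 ng/mL for 18 h; firefly and Renilla luciferase read by dual-luciferase assay. Data from one of three independent experiments.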

HCT-116 [5] = experiment: Cell cycle arrest in human HCT116 cells assessed as accumulation at G2/M phase at 1 uM after 12 hrs by propidium iodide staining-based FACS analysis (reference value: 20.40 to 22.32 %); assay type: functional
HCT-116 [6] = experiment: Cell cycle arrest in human HCT116 cells assessed as accumulation at S phase at 1 uM after 12 hrs by propidium iodide staining-based FACS analysis (reference value: 20.48 to 23.62 %); assay type: functional
HCT-116 [7] = experiment: Induction of apoptosis in human HCT116 cells after 24 hrs by AnnexinV-FITC/PI staining-based flow cytometry; assay type: functional, cell-based
HCT-116 [8] = experiment: Induction of apoptosis in human HCT116 cells assessed as late apoptotic cells at 2 uM after 24 hrs by AnnexinV-FITC/PI staining-based flow cytometry (reference value: 2.53 %); assay type: functional
Homo sapiens [9] = species on record: Homo sapiens; experiment: Induction of microtubule depolymerization in human PC3 interphase cells at 5 uM after 24 hrs by DAPI staining-based immunofluorescence microscopic analysis; assay type: cell-based; method in brief: as §3
Homo sapiens [10] = species on record: Homo sapiens; experiment: Induction of microtubule depolymerization in human PC3 mitotic cells assessed as abnormal spindles at 5 uM after 24 hrs by DAPI staining-based immunofluorescence microscopic analysis; assay type: cell-based; method in brief: as §3
HCT-116 [11] = experiment: Induction of apoptosis in human HCT116 cells at 2 uM after 24 hrs by AnnexinV-FITC/PI staining-based flow cytometry; assay type: functional
HCT-116 [12] = experiment: Cell cycle arrest in human HCT116 cells assessed as accumulation at S phase at 2 uM after 12 hrs by propidium iodide staining-based FACS analysis (reference value: 20.48 to 23.62 %); assay type: functional
HCT-116 [13] = experiment: Cell cycle arrest in human HCT116 cells assessed as accumulation at G0/G1 phase at 1 uM after 12 hrs by propidium iodide staining-based FACS analysis (reference value: 54.63 to 55.88 %); assay type: functional
HCT-116 [14] = experiment: Induction of apoptosis in human HCT116 cells assessed as early apoptotic cells at 2 uM after 24 hrs by AnnexinV-FITC/PI staining-based flow cytometry (reference value: 2.17 %); assay type: functional
HCT-116 [15] = experiment: Cell cycle arrest in human HCT116 cells assessed as accumulation at G0/G1 phase at 2 uM after 12 hrs by propidium iodide staining-based FACS analysis (reference value: 54.63 to 55.88 %); assay type: functional
HCT-116 [16] = experiment: Cell cycle arrest in human HCT116 cells assessed as accumulation at G2/M phase after 12 hrs by propidium iodide staining-based FACS analysis; assay type: functional
HEK-293T [17] = experiment: Inhibition of TNF-alpha induced NF-kapppaB activation in HEK293T cells at 1.25 uM incubated 1 hr prior to TNF-alpha addition measured after 18 hrs by luciferase reporter gene assay; assay type: cell-based; conditions: Homo sapiens; method in brief: as §4
HCT-116 [18] = experiment: Induction of apoptosis in human HCT116 cells assessed as early apoptotic cells at 1 uM after 24 hrs by AnnexinV-FITC/PI staining-based flow cytometry (reference value: 2.17 %); assay type: functional
HEK-293T [19] = experiment: Inhibition of TNF-alpha induced NF-kapppaB activation in HEK293T cells incubated 1 hr prior to TNF-alpha addition measured after 18 hrs by luciferase reporter gene assay; assay type: cell-based; conditions: Homo sapiens; method in brief: as §4
Tubulin (Homo sapiens) [20] = target: T1, Tubulin (Homo sapiens); experiment: Inhibition of tubulin (unknown origin) polymerization assessed as destabilization of microtubule at 15 uM by fluorescence assay; assay type: protein-complex assay; method in brief: as §2
HCT-116 [21] = experiment: Induction of apoptosis in human HCT116 cells assessed as late apoptotic cells at 1 uM after 24 hrs by AnnexinV-FITC/PI staining-based flow cytometry (reference value: 2.53 %); assay type: functional
HCT-116 [22] = experiment: Cell cycle arrest in human HCT116 cells assessed as reduction in G0/G1 phase after 12 hrs by propidium iodide staining-based FACS analysis; assay type: functional
HEK-293T [23] = experiment: Inhibition of TNF-alpha induced NF-kapppaB activation in HEK293T cells at 2.50 uM incubated 1 hr prior to TNF-alpha addition measured after 18 hrs by luciferase reporter gene assay; assay type: cell-based; conditions: Homo sapiens; method in brief: as §4
HCT-116 [24] = experiment: Induction of apoptosis in human HCT116 cells at 1 uM after 24 hrs by AnnexinV-FITC/PI staining-based flow cytometry; assay type: functional
PC-3 [25] = experiment: Induction of microtubule depolymerization in human PC3 cells at 200 nM after 24 hrs by DAPI staining-based immunofluorescence microscopic analysis; assay type: cell-based; method in brief: as §3
Homo sapiens [26] = species on record: Homo sapiens; experiment: Induction of microtubule depolymerization in human PC3 interphase cells at 2 uM after 24 hrs by DAPI staining-based immunofluorescence microscopic analysis; assay type: cell-based; method in brief: as §3
HEK-293T [27] = experiment: Inhibition of TNF-alpha induced NF-kapppaB activation in HEK293T cells at 0.31 uM incubated 1 hr prior to TNF-alpha addition measured after 18 hrs by luciferase reporter gene assay; assay type: cell-based; conditions: Homo sapiens; method in brief: as §4
Homo sapiens [28] = species on record: Homo sapiens; experiment: Induction of microtubule depolymerization in human PC3 mitotic cells assessed as abnormal spindles at 2 uM after 24 hrs by DAPI staining-based immunofluorescence microscopic analysis; assay type: cell-based; method in brief: as §3

Work on `C=C1C(=O)C=C[C@@]2(C)[C@@H](OC(C)=O)[C@H](OC(=O)c3ccccc3)C3=C(C)[C@@H](OC(=O)[C@H](O)[C@@H](NC(=O)OC(C)(C)C)c4ccccc4)C[C@@]3(C(C)(C)O)[C@@H](OC(C)=O)[C@H]12` yielded a GI50 (LOX IMVI) of 2200 nM, a GI50 (MOLT-4) of 3780 nM and a GI50 (T47D) of 4780 nM. For the same molecule, the GI50 (HCT-116 [1]) was 1870 nM, the GI50 (DU-145) was 6050 nM and the GI50 (SNB-19) was over 100000 nM. It also gave a GI50 (NCI-H322M) of 24600 nM, a GI50 (RXF 393) of 2080 nM and a GI50 (OVCAR-3) of 3190 nM.
With `CC(=O)O[C@H]1C(=O)[C@@]2(C)[C@H]([C@H](OC(=O)c3ccccc3)[C@]3(O)C[C@H](OC(=O)[C@H](O)[C@@H](NC(=O)c4ccccc4)c4ccccc4)C(C)=C1C3(C)C)[C@]1(OC(C)=O)CO[C@@H]1C[C@@H]2O` [PACLITAXEL] the GI50 (LOX IMVI) was 16 nM, the GI50 (MOLT-4) was 32 nM and the GI50 (T47D) was 10 nM. The Activity (Tubulin (Homo sapiens) [2]) was “Active”, the GI50 (HCT-116 [1]) was 10 nM and the GI50 (DU-145) was 32 nM. For the same molecule, the Activity (PC-3 [3]) was “Active”, the GI50 (SNB-19) was 40 nM and the GI50 (NCI-H322M) was 50 nM. For the same molecule, the GI50 (RXF 393) was 50 nM and the GI50 (OVCAR-3) was 20 nM.
`C=C1C(=O)C[C@H](OC(C)=O)[C@@]2(C)[C@@H](OC(C)=O)[C@H](OC(=O)c3ccccc3)C3=C(C)[C@@H](OC(=O)[C@H](O)[C@@H](NC(=O)OC(C)(C)C)c4ccccc4)C[C@@]3(C(C)(C)O)[C@@H](OC(C)=O)[C@H]12` was tested, and the inhibition (HEK-293T [4]) was 9%, the Activity (HCT-116 [5]) was 26.14% and the GI50 (LOX IMVI) was 1700 nM. For the same molecule, the Activity (HCT-116 [6]) was 20.48%, the Activity (HCT-116 [7]) was “Dose-dependent effect” and the GI50 (T47D) was 1880 nM. The Activity (HCT-116 [8]) was 14.64%, the Activity (Homo sapiens [9]) was “Active” and the Activity (Homo sapiens [10]) was “Active”. It also gave an Activity (HCT-116 [11]) of 19.87%, an Activity (HCT-116 [12]) of 16.39% and an Activity (HCT-116 [13]) of 51.25%. For the same molecule, the GI50 (HCT-116 [1]) was 1120 nM, the Activity (HCT-116 [14]) was 5.72% and the Activity (HCT-116 [15]) was 50.3%. The GI50 (DU-145) was 1890 nM, the Activity (HCT-116 [16]) was “Dose-dependent effect” and the inhibition (HEK-293T [17]) was 12%. For the same molecule, the Activity (HCT-116 [18]) was 3.3%, the inhibition (HEK-293T [19]) was “Dose-dependent effect” and the inhibition (Tubulin (Homo sapiens) [20]) was “Active”. The GI50 (SNB-19) was 27500 nM, the GI50 (NCI-H322M) was 18800 nM and the GI50 (RXF 393) was 1330 nM. The Activity (HCT-116 [21]) was 5.24%, the Activity (HCT-116 [22]) was “Dose-dependent effect” and the inhibition (HEK-293T [23]) was 28%. The Activity (HCT-116 [24]) was 4.93% and the GI50 (OVCAR-3) was 1690 nM.
For `COc1ccc(/C=C\c2cc(OC)c(OC)c(OC)c2)cc1O`, the Activity (PC-3 [25]) was “Active”.
`C=C1C(=O)C[C@H](OC(C)=O)[C@@]2(C)[C@@H](OC(C)=O)[C@H](OC(=O)c3ccccc3)C3=C(C)[C@@H](OC(=O)[C@H](O)[C@@H](NC(=O)c4ccccc4)c4ccccc4)C[C@@]3(C(C)(C)O)[C@@H](OC(C)=O)[C@H]12` gave an inhibition (HEK-293T [4]) of 27%, an Activity (HCT-116 [5]) of 29.81% and a GI50 (LOX IMVI) of 1860 nM. For the same molecule, the Activity (HCT-116 [6]) was 14.39%, the GI50 (MOLT-4) was 650 nM and the Activity (HCT-116 [7]) was “Dose-dependent effect”. The GI50 (T47D) was 1860 nM, the Activity (HCT-116 [8]) was 14% and the Activity (Homo sapiens [26]) was “Active”. The Activity (HCT-116 [11]) was 20.36%, the Activity (HCT-116 [12]) was 18.27% and the Activity (HCT-116 [13]) was 55.02%. The GI50 (HCT-116 [1]) was 1280 nM, the Activity (HCT-116 [14]) was 5.87% and the Activity (HCT-116 [15]) was 44.75%. For the same molecule, the GI50 (DU-145) was 1590 nM, the Activity (HCT-116 [16]) was “Dose-dependent effect” and the inhibition (HEK-293T [17]) was 37%. For the same molecule, the Activity (HCT-116 [18]) was 2.11%, the inhibition (HEK-293T [27]) was 14% and the inhibition (HEK-293T [19]) was “Dose-dependent effect”. For the same molecule, the inhibition (Tubulin (Homo sapiens) [20]) was “Active”, the GI50 (SNB-19) was 33700 nM and the GI50 (NCI-H322M) was 18500 nM. The GI50 (RXF 393) was 1290 nM, the Activity (Homo sapiens [28]) was “Active” and the Activity (HCT-116 [21]) was 2.82%. For the same molecule, the Activity (HCT-116 [22]) was “Dose-dependent effect”, the Activity (HCT-116 [24]) was 8.54% and the GI50 (OVCAR-3) was 1720 nM.
